Laboratory results from paper PMC11986672 (RSC Medicinal Chemistry, 2025).
“And” between values parts separate entries of the source, which are not always exact repeats. Identical values can stand only once. Counter-ions that a name gives are not always drawn. Like-named read-outs stand apart in the source and are kept apart here.

How the values were obtained:
[1] = tested on: human endometrial cancer (HEC1A) cells; assay: MTT cytotoxicity assay, HEC1A; assay type: cell-based; details: for IC50: 48 h; for Selectivity ratio: IC50 MAD11 divided by IC50 HEC1A; for times more potent than BH10: HEC1A IC50 compared with BH10
How it was run: (§1)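 HEC1A (5000/well) and MAD11 (2500/well) cells were seeded and held overnight at 37 °C. Test compound was reconstituted in DMSO and serially diluted in medium to final 160, 80, 40, 20, 10, 5, 2.5 and 1.25 μM, in triplicate, with matched DMSO in all wells. After 48 h, MTT was added for 3 h, formazan solubilised (4 mM HCl, 0.1% NP-40, isopropanol) and absorbance read at 590/620 nm. IC50 was taken against vehicle controls; selectivity = MAD11 IC50 / HEC1A IC50.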

[2] = tested on: noncancerous human endometrial stromal (MAD11) cells; assay: MTT cytotoxicity assay, MAD11; assay type: cell-based; details: MAD11, 48 h, read-out: MAD11 IC50
How it was run: as §1

[3] = Homo sapiens, HEC-1-A, read-out: HEC1A IC50, MTT cell viability, 48 h, n = 3 biological repeats
[4] = read-out: HEC1A IC50, MTT cell viability, n = 3 biological repeats

Structure (SMILES)	IC50 [1, 3]	IC50 [2]	Selectivity ratio [1]	times more potent than BH10 [1]	IC50 ([1]; Homo sapiens, HEC-1-A, read-out: HEC1A IC50)	IC50 [1, 4]
O=C1C=C(NCCN2CCOCC2)C(=O)c2ccccc21 [Compound 5, 2-((2-Morpholinoethyl)amino)naphthalene-1,4-dione]	> 40 µM	> 40 µM	–	–	–	–
O=C1C=C(NCCCN2CCOCC2)C(=O)c2ccccc21 [Compound 6, 2-((3-Morpholinopropyl)amino)-[1,4]-naphthoquinone]	> 40 µM	> 40 µM	–	–	–	–
O=C1C=C(NCCCN2CCCCC2)C(=O)c2ccccc21 [Compound 7, 2-((3-(Piperidin-1-yl)propyl)amino)-[1,4]-naphthoquinone]	17.2 µM	> 40 µM	>2.32	–	–	–
O=C1C(Br)=C(NCCN2CCOCC2)C(=O)c2ccccc21 [Compound 8, 2-Bromo-3-((2-(4-morpholinyl)ethyl)amino)-[1,4]-naphthoquinone]	9.55 µM	20.5 µM	2.15	–	–	–
O=C1C(Br)=C(NCCCN2CCOCC2)C(=O)c2ccccc21 [Compound 9, 2-Bromo-3-((3-morpholinopropyl)amino)-[1,4]-naphthoquinone]	4.16 µM	12.1 µM	2.90	–	–	–
O=C1C(Br)=C(NCCCN2CCCCC2)C(=O)c2ccccc21 [Compound 10, 2-Bromo-3-((3-(piperidin-1-yl)propyl)amino)-[1,4]-naphthoquinone]	1.24 µM	3.27 µM	2.64	–	–	–
CC1=C(NCCN2CCOCC2)C(=O)c2ccccc2C1=O [Compound 11, 2-Methyl-3-((2-(4-morpholinyl)ethyl)amino)-[1,4]-naphthoquinone]	> 40 µM	> 40 µM	–	–	–	–
CN(C)CCNC1=C(Cl)C(=O)c2ccccc2C1=O [Compound 12, 2-Chloro-3-((2-(dimethylamino)ethyl)amino)-[1,4]-naphthoquinone]	1.57 µM	2.87 µM	1.83	–	–	–
O=C1C(Cl)=C(NCCN2CCCC2)C(=O)c2ccccc21 [Compound 13, 2-Chloro-3-((2-(1-pyrrolidinyl)ethyl)amino)-[1,4]-naphthoquinone]	1.29 µM	2.38 µM	1.84	~8 times	–	–
O=C1C(Cl)=C(NCCN2CCCCCC2)C(=O)c2ccccc21 [Compound 15, 2-((2-(Azepan-1-yl)ethyl)amino)-3-chloro-[1,4]-naphthoquinone]	1.29 µM	2.38 µM	1.84	~8 times	–	–
O=C1C(Cl)=C(NCCCl)C(=O)c2ccccc21 [Compound 16, 2-Chloro-3-((2-chloroethyl)amino)-[1,4]-naphthoquinone]	–	12.1 µM	2.14	–	5.65 µM	–
O=C1C(Cl)=C(NCCN2CCN(C3=C(Cl)C(=O)c4ccccc4C3=O)CC2)C(=O)c2ccccc21 [Compound 18, 2-Chloro-3-(4-(2-((3-chloro-1,4-dioxo-1,4-dihydronaphthalen-2-yl)amino)ethyl)piperazin-1-yl)-[1,4]-naphthoquinone]	2.91 µM	3.4 µM	1.17	3.5 times	–	–
O=C1C(Cl)=C(NCCc2c[nH]c3ccccc23)C(=O)c2ccccc21 [Compound 19, 2-((2-(1H-Indol-3-yl)ethyl)amino)-3-chloronaphthalene-1,4-dione]	18.6 µM	40.3 µM	2.24	–	–	–
O=C1C(Cl)=C(NCCCN2CCOCC2)C(=O)c2ccccc21 [Compound 20, 2-Chloro-3-((3-morpholinopropyl)amino)naphthalene-1,4-dione]	6.41 µM	21.9 µM	3.42	–	–	–
CN(C)CCCNC1=C(Cl)C(=O)c2ccccc2C1=O [Compound 22, 2-Chloro-3-((3-(dimethylamino)propyl)amino)naphthalene-1,4-dione]	2.36 µM	5.27 µM	2.23	–	–	–
CCCCNC1=C(Cl)C(=O)c2ccccc2C1=O [Compound 23, 2-(Butylamino)-3-chloro-[1,4]-naphthoquinone]	32 µM	> 40 µM	>1.25	–	–	–
C#CCNC1=C(Cl)C(=O)c2ccccc2C1=O [Compound 24, 2-Chloro-3-(prop-2-yn-1-ylamino)naphthalene-1,4-dione]	21.9 µM	22.4 µM	1.02	–	–	–
CCOC(=O)CNC1=C(Cl)C(=O)c2ccccc2C1=O [Compound 25, Ethyl (3-chloro-1,4-dioxo-1,4-dihydronaphthalen-2-yl)glycinate]	20 µM	20.1 µM	1.00	–	–	–

Structure (SMILES)	IC50 [1, 3]	IC50 [2]	Selectivity ratio [1]	times more potent than BH10 [1]	IC50 ([1]; Homo sapiens, HEC-1-A, read-out: HEC1A IC50)	IC50 [1, 4]
COC(=O)[C@H](Cc1c[nH]c2ccccc12)NC1=C(Cl)C(=O)c2ccccc2C1=O [Compound 26, Methyl (3-chloro-1,4-dioxo-1,4-dihydronaphthalen-2-yl)-L-tryptophanate]	> 40 µM	> 40 µM	–	–	–	–
COC(=O)[C@H](Cc1ccccc1)NC1=C(Cl)C(=O)c2ccccc2C1=O [Compound 27, Methyl (3-chloro-1,4-dioxo-1,4-dihydronaphthalen-2-yl)-L-phenylalaninate]	> 40 µM	> 40 µM	–	–	–	–
O=C1C(Cl)=C(NCCN2CCNCC2)C(=O)c2ccccc21 [Compound 29, 2-Chloro-3-((2-(1-piperazinyl)ethyl)amino)-[1,4]-naphthoquinone salt]	4.68 µM	11.5 µM	2.45	2.2 times	–	–
COC(=O)[C@H](CCCCN)NC1=C(Cl)C(=O)c2ccccc2C1=O [Compound 30, Methyl (3-chloro-1,4-dioxo-1,4-dihydronaphthalen-2-yl)-L-lysinate]	38 µM	> 40 µM	–	–	–	–
O=C1C(Cl)=C(NCc2cn(-c3ccccc3)nn2)C(=O)c2ccccc21 [Compound 31, 2-Chloro-3-(((1-phenyl-1H-1,2,3-triazol-4-yl)methyl)amino)naphthalene-1,4-dione]	19.5 µM	34 µM	1.74	–	–	–
O=C(O)c1ccc(-n2cc(CNC3=C(Cl)C(=O)c4ccccc4C3=O)nn2)cc1 [Compound 32, 4-(4-(((3-Chloro-1,4-dioxo-1,4-dihydronaphthalen-2-yl)amino)methyl)-1H-1,2,3-triazol-1-yl)benzoic acid]	> 40 µM	> 40 µM	–	–	–	–
CCOC(=O)c1ccc(-n2cc(CNC3=C(Cl)C(=O)c4ccccc4C3=O)nn2)cc1 [Compound 33, Ethyl 4-(4-(((3-chloro-1,4-dioxo-1,4-dihydronaphthalen-2-yl)amino)methyl)-1H-1,2,3-triazol-1-yl)benzoate]	11.1 µM	21.3 µM	1.92	–	–	–
CC(=O)NC1=C(NCCCN2CCCCC2)C(=O)c2ccccc2C1=O [Compound 39, N-(1,4-Dioxo-3-((3-(piperidin-1-yl)propyl)amino)-1,4-dihydronaphthalen-2-yl)acetamide]	26 µM	> 40 µM	–	–	–	26 µM
CCC(=O)NC1=C(NCCCN2CCCCC2)C(=O)c2ccccc2C1=O [Compound 40, N-(1,4-Dioxo-3-((3-(piperidin-1-yl)propyl)amino)-1,4-dihydronaphthalen-2-yl)propionamide]	14 µM	38.2 µM	2.70	–	–	14.1 µM
CCCC(=O)NC1=C(NCCCN2CCCCC2)C(=O)c2ccccc2C1=O [Compound 41, N-(1,4-Dioxo-3-((3-(piperidin-1-yl)propyl)amino)-1,4-dihydronaphthalen-2-yl)butyramide]	15 µM	> 40 µM	–	–	–	–
CCCCC(=O)NC1=C(NCCCN2CCCCC2)C(=O)c2ccccc2C1=O [Compound 42, N-(1,4-Dioxo-3-((3-(piperidin-1-yl)propyl)amino)-1,4-dihydronaphthalen-2-yl)pentanamide]	15 µM	> 40 µM	–	–	–	–
CC(=O)NC1=C(NCCN2CCOCC2)C(=O)c2ccccc2C1=O [Compound 43, N-(3-((2-Morpholinoethyl)amino)-1,4-dioxo-1,4-dihydronaphthalen-2-yl)acetamide]	> 40 µM	> 40 µM	–	–	–	–
CCc1nc2c(n1CCCN1CCCCC1)C(=O)c1ccccc1C2=O [Compound 45, 2-Ethyl-1-(3-(piperidin-1-yl)propyl)-1H-naphtho[2,3-d]imidazole-4,9-dione]	12 µM	35 µM	2.92	–	–	–
CCCc1nc2c(n1CCCN1CCCCC1)C(=O)c1ccccc1C2=O [Compound 46, 1-(3-(Piperidin-1-yl)propyl)-2-propyl-1H-naphtho[2,3-d]imidazole-4,9-dione]	19 µM	> 40 µM	–	–	–	–
CCCCc1nc2c(n1CCCN1CCCCC1)C(=O)c1ccccc1C2=O [Compound 47, 2-Butyl-1-(3-(piperidin-1-yl)propyl)-1H-naphtho[2,3-d]imidazole-4,9-dione]	14 µM	24 µM	1.80	–	–	–
Cc1nc2c(n1CCN1CCOCC1)C(=O)c1ccccc1C2=O [Compound 48, 2-Methyl-1-(2-morpholinoethyl)-1H-naphtho[2,3-d]imidazole-4,9-dione]	> 40 µM	> 40 µM	–	–	–	–
O=C(Cc1ccccc1)NC1=C(NCCCN2CCCCC2)C(=O)c2ccccc2C1=O [Compound 50, N-(1,4-Dioxo-3-((3-(piperidin-1-yl)propyl)amino)-1,4-dihydronaphthalen-2-yl)-2-phenylacetamide]	8.8 µM	39 µM	4.4 and 4.43	–	–	–
